Article PMC7610821 (Chemical communications (Cambridge, England), 2020)

What was measured:
[1] = system: Histone 3 Lysine 56 acetylation (H3K56Ac); test: H3K56 acetylation by quantitative western blotting in ES cells; assay type: cell-based; settings: E14 mouse ES cells, 24h; CI-994 = 40μM, Panobinostat = 30 nM
[2] = system: HCT116 cells; test: Cell viability of HCT116 cells by flow cytometry; assay type: cell-based, human; settings: HCT116, 40μM, 48 hours
Method in brief: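 Human colon cancer HCT116 cells were exposed to the test compound at 10 and 40 μM. A reference class I HDAC inhibitor was run alongside. Viability was scored by flow cytometry after 48 h of treatment.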

[3] = molecular target: LSD1-CoREST-HDAC1 complex (Homo sapiens, UniProt Q13547); test: AMC-fluorescence histone deacetylase inhibition assay with purified complex; assay type: biochemical; settings: compared with CI-994, Fig 3A
LSD1-CoREST-HDAC1 complex, sequence (Q13547 whole entry, other chains not shown): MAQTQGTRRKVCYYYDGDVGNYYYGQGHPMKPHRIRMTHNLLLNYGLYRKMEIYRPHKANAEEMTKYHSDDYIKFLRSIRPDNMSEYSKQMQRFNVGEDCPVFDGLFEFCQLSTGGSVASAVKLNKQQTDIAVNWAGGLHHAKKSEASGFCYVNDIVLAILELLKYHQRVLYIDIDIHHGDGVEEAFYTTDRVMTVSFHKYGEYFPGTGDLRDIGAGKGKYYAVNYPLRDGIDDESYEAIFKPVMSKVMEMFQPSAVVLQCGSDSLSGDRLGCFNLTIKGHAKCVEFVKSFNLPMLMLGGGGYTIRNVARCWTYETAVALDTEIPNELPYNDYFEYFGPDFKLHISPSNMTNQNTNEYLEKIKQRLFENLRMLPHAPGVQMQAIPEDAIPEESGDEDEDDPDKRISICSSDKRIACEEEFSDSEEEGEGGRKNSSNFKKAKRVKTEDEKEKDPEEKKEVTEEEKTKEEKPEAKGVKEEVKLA
LSD1-CoREST-HDAC1 complex, sequence (Q9UKL0 86-485 partner limits assumed, other chains not shown): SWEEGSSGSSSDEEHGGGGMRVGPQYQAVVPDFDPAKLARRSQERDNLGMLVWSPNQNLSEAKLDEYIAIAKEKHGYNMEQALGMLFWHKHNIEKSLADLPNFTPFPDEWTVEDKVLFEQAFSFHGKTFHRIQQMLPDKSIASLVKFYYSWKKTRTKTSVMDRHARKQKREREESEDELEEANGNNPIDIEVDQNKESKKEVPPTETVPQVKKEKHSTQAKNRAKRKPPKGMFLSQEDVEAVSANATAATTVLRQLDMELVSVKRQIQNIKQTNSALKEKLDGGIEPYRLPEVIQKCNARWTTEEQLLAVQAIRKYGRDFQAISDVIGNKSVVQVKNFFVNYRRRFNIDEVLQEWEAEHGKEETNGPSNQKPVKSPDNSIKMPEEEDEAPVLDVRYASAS

SMILES: Cc1[nH]c2ccccc2c1CCNCc1ccc(/C=C/C(=O)NO)cc1 [Panobinostat]
- H3K56 acetylation increase, fold compared to non-treated cells [1]: 15-20 fold

SMILES: CC(=O)Nc1ccc(C(=O)Nc2ccccc2N)cc1 [CI-994]
- Cell death [2]: 73%

SMILES: CC(=O)Nc1ccc(C(=O)Nc2ccccc2NC(=O)OC(C)(C)C)cc1 [Compound 5]
- HDAC inhibition of the LSD1-CoREST-HDAC1 complex (in words) [3]: no HDAC inhibition
